Laboratory results reported in ChEMBL document CHEMBL5042551, “Dynamic Combinatorial Optimization of In Vitro and In Vivo Heparin Antidotes” (J Med Chem, 2022).
Activity calls are given as the source filed them. No cut-off for these calls is given here.

What was measured:
[1] = target: Heparin; experiment: Binding affinity to heparin (unknown origin) assessed as apparent dissociation constant by SPR assay; set-up: species or system Homo sapiens; conditions: read-out: Kd(app)
Outline: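 Heparin-functionalized chip: biotin sensor chip loaded with streptavidin (50 μg/mL), then biotin-heparin (50 μg/mL). Ligands injected at 40 μL/min, 25 °C, in 25 mM Tris pH 7.5; surface regenerated with 10 mM HCl. Three independent runs at three ligand concentrations globally fitted to a 1:1 two-state (conformational change) model to give on/off rates and KDapp.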

[2] = system: Heparin; experiment: Inhibition of heparin (unknown origin) assessed as reversal of heparin reduced FXa protease activity by measuring Z-D-LGR-N(Me)ANBA peptide substrate at 1 uM hydrolysis after 30 mins; conditions: Homo sapiens
Outline: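 Human antithrombin III (0.02 IU/mL) and factor Xa (0.085 μg/mL) combined with heparin (0.1 IU/mL) and ligand (1 μM), then chromogenic substrate added (485 μM) with 4-nitroaniline as internal standard, shaken at 25 °C. Aliquots acid-quenched and analysed by HPLC at 405 nm; percent hydrolysis taken from normalized cleaved-peptide area, with no-heparin as maximal activity and heparin-only as maximal inhibition.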

[3] = system: Heparin; experiment: Reversal of heparin mediated anticoagulant activity in mouse blood after 15 mins; conditions: dose 90-250 µM
Outline: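 Freshly drawn, untreated mouse blood split into 300 μL aliquots, given heparin (130 μM, per disaccharide repeat unit) plus ligand at various concentrations; after 15 min, clotting judged by inverting the tubes and photographing.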

[4] = system: Heparin; experiment: Reversal of heparin mediated anticoagulant activity in heparinized CD-1 mouse at 2.2 to 4.4 mg/kg, iv after 10 mins by tail transection assay; format: organism-based; conditions: dose 2.2-4.4 mg/kg
Outline: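 Eight-week-old male CD-1 mice anaesthetised with xylazine/ketamine, then given iv heparin (100 IU/kg) followed by ligand at 2.2 or 4.4 mg/kg; saline, heparin-only and ligand-only (4.4 mg/kg, n = 3) controls. Tails cut 5 mm from tip 5 min after injection and bled 10 min into 1 mL saline at 37 °C; blood volume from absorbance at 414 nm against a standard curve. ANOVA.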

[5] = system: A549; experiment: Cytotoxicity against human A549 cells assessed as reduction in cell viability at 25 to 50 uM incubated for 1 hr by MTT assay; format: functional, cell-based; conditions: dose 25-50 µM
Outline: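 A549 cells grown in DMEM with 10% FCS, 2 mM glutamine and antibiotics at 37 °C, 5% CO2; seeded at 7000 cells/well, exposed to compound in medium 24 h later for 1 h, then MTT (0.5 mg/mL) for 2 h, formazan dissolved in DMSO, absorbance read at 570 nm. Viability as percent of untreated cells; three independent experiments.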

[6] = target: Heparin; experiment: Binding affinity to heparin (unknown origin) assessed as apparent dissociation constant by fluorescence emission titration method; set-up: species or system Homo sapiens; conditions: read-out: Kd(app)
Outline: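 Binder at 10 μM in 1 mM Bis-Tris pH 7.5, excited at 280 nm; heparin stock (18 IU/mL) added in small portions with emission spectrum recorded after each addition. Full spectra globally fitted by nonlinear regression to a binding model of 1:1, 1:2 and 2:1 ligand–heparin disaccharide complexes to estimate equilibrium constants and apparent KD.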

[7] = target: Heparin; experiment: Binding affinity to heparin (unknown origin) assessed as apparent dissociation constant by ITC assay; set-up: species or system Homo sapiens; conditions: read-out: Kd(app)

| Kd [1] | inhibition [2] | Structure (SMILES) | other results |
| --- | --- | --- | --- |
| 0.797 µM | Active | Oc1ccc2ccccc2c1CNCCCNCCCCNCCCNCc1c(O)ccc2ccccc12 | Activity [3]: Dose-Dependent Effect; Activity [4]: Active; Activity [5]: inactive |
| 0.567 µM | Active | Oc1ccccc1CNCCCNCCCCNCCCNCc1ccc2c(c1)Cc1ccccc1-2 | Kd [6]: 0.5 µM; Activity [3]: Dose-Dependent Effect; Activity [4]: Active; Activity [5]: inactive |
|  | Active | Oc1c(CNCCCNCCCCNCCCNCc2ccc3ccccc3c2O)ccc2ccccc12 |  |
| 1.89 µM |  | Oc1ccccc1CNCCCNCCCCNCCCNCc1cccc2ccccc12 | Kd [7]: 1.3 µM |
| 1.53 µM | Active | N=C(N)NCCC[C@H](N)C(=O)NCCCN1CCN(CCCNC(=O)[C@@H](N)CCCNC(=N)N)CC1 [CIRAPARANTAG] |  |
| 21.5 µM |  | Oc1ccccc1CNCCCNCCCCNCCCNCc1ccccc1O | Kd [7]: 22.5 µM |
| 33.7 µM |  | COc1ccccc1CNCCCNCCCCNCCCNCc1ccccc1OC |  |
| 2.62 µM |  | Oc1ccccc1CNCCCNCCCCNCCCNCc1c(O)ccc2ccccc12 |  |
| 1.86 µM | Active | Oc1ccccc1CNCCCNCCCCNCCCNCc1ccc2ccccc2c1O |  |
